Experimental data taken from the RNAGym collection of RNA variant scans (doi:10.1126/science.aae0568).
Fewer inactive variants are shown than the library holds.

B1: tRNA (parent)
chain: GUUCCGUUGGCGUAAUGGUAACGCGUCUCCCUCCUAAGGAGAAGACUGCGGGUUCGAGUCCCGUACGGAACG

Variants of: B1
Test: yeast fitness relative to wild type (ratio to wild type); higher = fitter; tRNA-Arg(CCU), competitive growth, 37 C, YPD
Procedure, shortened: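 A pool of Saccharomyces cerevisiae strains, each with a tRNA-Arg(CCU) gene variant at the native genomic locus, was competed in YPD at 37°C for 24 hours across six parallel replicates. The variants had been chemically synthesised at a 3% per-site mutation rate over 69 sites, and gene amplicons before and after competition were read by 100-nucleotide paired-end sequencing. Darwinian fitness relative to wild type rested on changes in genotype frequencies. Genotypes required ≥ 100 starting reads, and estimates < 0.5 were set to 0.5.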

| Variant | yeast fitness |
| --- | --- |
| GUUCCGUUGGCGUAAUGGUAACGCGUCUCACUCCUAAGGAGAAGACUGCGGGUUCGAGUCACGUCCGGAACG [C30A C61A A65C] | 0.578 |
| GUUCCGUUGGCGUAAUGGUAACGCGUCUCACUCCUAAGGAGAAGACUGCGGGCUCGAGUCCCGUACGGAACG [C30A U53C] | 0.82 |
| GUUCCGUUGGCGUAAUGGUAACGCGUCUCACUCCUAAGGAGAAGACUGUGGGUUCGAGUCCCGUACUGAACG [C30A C49U G67U] | 0.608 |
| GUUCCGUUGGCGUAAUGGUAACGCGUCUCACUCCUAAGGAGAAGACUGCGGGUACGCGUCCCGUACGGAACG [C30A U54A A57C] | 0.548 |
| GUUCCGUUGGCGUAAUGGUAACGCGUCUCACUCCUAAGGAGAAGACUGCGCGUUCGAGUCCCGUACGGAACG [C30A G51C] | 0.508 |
| GUUCCGUUGGCGUAAUGGUAACGCGUCUCACUCCUAAGGAGAAGACUGCGAGUUCGAGUCCCGUACGGAACG [C30A G51A] | 0.774 |
| GUUCCGUUGGCGUAAUGGUAACGCGUCUCGCUCCUAAGGUGAAGAUUGCGGGUUCGAGUCCCGUACGGAACG [C30G A40U C46U] | 0.558 |
| GUUCCGUUGGCGUAAUGGUAACGCGUCUCACUCCUAAGGAGAAGACUGCGGGUUCGAGUCCCGUACCGAACG [C30A G67C] | 0.841 |
| GUUCCGUUGGCGUAAUGGUAACGCGUCUCACUCCUAAGGAGAAGACUGCGGGUUCGAGUCCCGUACUGAACG [C30A G67U] | 0.671 |
| GUUCCGUUGGCGUAAUGGUAACGCGUCUCGCUCCUAAGGAGAUGACUCCGGGUUAGAGUCCCGUACGGAACG [C30G A43U G48C C55A] | 0.557 |
| GUUCCGUUGGCGUAAUGGUAACGCGUCUCGCUCCUAAGGAGAAGCUUGCGGGUUCGAGUCCCGUACGGAACG [C30G A45C C46U] | 0.612 |
| GUUCCGUUGGCGUAAUGGUAACGCGUCUCACUCCUAAGGAGAAGACUGCGCGUUCGAGUCCGGUACGGAACG [C30A G51C C62G] | ≤ 0.5 |
| GUUCCGUUGGCGUAAUGGUAACGCGUCUCGCUCCUAAGGAGAAGGCUGCGGGUUCAAGUCCCGUACGGAACG [C30G A45G G56A] | 0.526 |
| GUUCCGUUGGCGUAAUGGUAACGCGUCUCACUCCUAAGGAGAAGACUGCGGGUUCGAGUCUCGUUCGGAACG [C30A C61U A65U] | ≤ 0.5 |
| GUUCCGUUGGCGUAAUGGUAACGCGUCUCGCUCCUAAGGAGACGACUGCGGGUUCGAGUCCUGUACGGAACG [C30G A43C C62U] | 0.533 |
| GUUCCGUUGGCGUAAUGGUAACGCGUCUCGCUCCUACGGAGAAGAGUGCGGGUUCGAGUCCCGUACGGAACG [C30G A37C C46G] | ≤ 0.5 |
| GUUCCGUUGGCGUAAUGGUAACGCGUCUCACUCCUAAGGAGAAACCUGCGGGUUCGAGUCCCGUACGGAUCG [C30A G44A A45C A70U] | ≤ 0.5 |
| GUUCCGUUGGCGUAAUGGUAACGCGUCUCGCUCCUAAGGGGAAGACUGUGGGUUCGAGUCCCGUACGGAACG [C30G A40G C49U] | ≤ 0.5 |
| GUUCCGUUGGCGUAAUGGUAACGCGUCUCACUCCUAAGGAGAAGACUGCGGGCUCGAGUCCCGUACGGACCG [C30A U53C A70C] | 0.506 |

| Variant | yeast fitness |
| --- | --- |
| GUUCCGUUGGCGUAAUGGUAACGCGUCUCACUCCUAAGGACAAGACUGCGGGUUCGAGUCCCGUACGGAACG [C30A G41C] | 0.796 |
| GUUCCGUUGGCGUAAUGGUAACGCGUCUCACUCCUAAGGAGAAGACUGCGGGUUCCAGUCCCGUACGGAACG [C30A G56C] | 0.639 |
| GUUCCGUUGGCGUAAUGGUAACGCGUCUCACUCCUAAGGAGAAGACUGCGGGUUCAAGUCCCGUACGGAACG [C30A G56A] | 1.04 |
| GUUCCGUUGGCGUAAUGGUAACGCGUCUCACUCCUAAGGAGAAGACUGCGGGUUCUAGUCCCGUACGGAACG [C30A G56U] | 0.831 |
| GUUCCGUUGGCGUAAUGGUAACGCGUCUCACUCCUAAGGAGAAGACUGCGCGUUAGAGUCCCGUAUGGAACG [C30A G51C C55A C66U] | ≤ 0.5 |
| GUUCCGUUGGCGUAAUGGUAACGCGUCUCACUCCUAAGGAGAAGACUGCGGGUUCGAGUCCGGUACGGAACG [C30A C62G] | 0.662 |
| GUUCCGUUGGCGUAAUGGUAACGCGUCUCGCUCCUGAGGAGAAGACUGCGGGUUCGUGUCCCGUACGGAACG [C30G A36G A57U] | ≤ 0.5 |
| GUUCCGUUGGCGUAAUGGUAACGCGUCUCACUCCUAAGGAGAAGACUACGGGUUCGAGUCCCGAAGGGAACG [C30A G48A U64A C66G] | 0.611 |
| GUUCCGUUGGCGUAAUGGUAACGCGUCUCACUCCCAUGGAGAAGACUGCGGGUUCGAGUCCCGUACGGAACG [C30A U35C A37U] | 0.547 |
| GUUCCGUUGGCGUAAUGGUAACGCGUCUCACUCCUAAGGAGAAGACUGCGGGUUCAAGUGCCGUACGGAACG [C30A G56A C60G] | ≤ 0.5 |
| GUUCCGUUGGCGUAAUGGUAACGCGUCUCACUCCUAAGGAGAAGACUCCGGGUUCGAGUCCCGUACGGAACG [C30A G48C] | 0.797 |
| GUUCCGUUGGCGUAAUGGUAACGCGUCUCGCUCCUACGGAGAAGGCUGCGGGUUCGAGUCCCGUACGGAACG [C30G A37C A45G] | 0.633 |
| GUUCCGUUGGCGUAAUGGUAACGCGUCUCACUCCUAAGGAGAAAACUGCGGGUUCGAGUCCCGUACGGAACG [C30A G44A] | 0.88 |
| GUUCCGUUGGCGUAAUGGUAACGCGUCUCACUCCUAAGGAAAAGACCGCGGGUUCGAGUCCCGUACGGAACG [C30A G41A U47C] | 0.559 |
| GUUCCGUUGGCGUAAUGGUAACGCGUCUCGCUCCUAAGGAGAUGACUCCGGGUUCGAGUCCCGGACGGAACG [C30G A43U G48C U64G] | ≤ 0.5 |
| GUUCCGUUGGCGUAAUGGUAACGCGUCUCACUCCUAAGGAGAAGACUGCGGAUUCGAGUCCCGUACGGAACG [C30A G52A] | 0.813 |
| GUUCCGUUGGCGUAAUGGUAACGCGUCUCGCUCCUAAGGAGACGACUGCGGGUUCGAGUGCCGUAUGGAACG [C30G A43C C60G C66U] | ≤ 0.5 |
| GUUCCGUUGGCGUAAUGGUAACGCGUCUCACUCCUAAGGAGAAGACUGCGGAUUCGAGUCCCGUUCGGAACG [C30A G52A A65U] | ≤ 0.5 |
